# Measurements from ChEMBL document CHEMBL1759860, “Synthesis and biological evaluation of 5-membered spiro heterocycle-benzopyran derivatives against myocardial ischemia” (2011).
# Calls of active or inactive are those of the source. The calls are words filed in the database; no cut-off is given here.
# Columns and labels:
# [1] = tested on: H9c2; assay: Anti-ischemic activity against ischemia/reperfusion-induced rat H9c2 cell death assessed as cell viability at 10 uM (Rbv = 63 +/- 2%); format: functional; conditions: read-out: Activity
# [2] = tested on: H9c2; assay: Anti-ischemic activity against ischemia/reperfusion-induced rat H9c2 cell death assessed as cell viability at 100 uM (Rbv = 63 +/- 2%); format: functional; conditions: read-out: Activity
# [3] = tested on: H9c2; assay: Anti-ischemic activity against ischemia/reperfusion-induced rat H9c2 cell death assessed as cell viability at 100 uM in presence of mito-KATP channel blocker 5-hydroxydecanoic acid; format: functional, cell-based
# [4] = tested on: H9c2; assay: Anti-ischemic activity against ischemia/reperfusion-induced rat H9c2 cell death assessed as cell viability at 10 uM in presence of mito-KATP channel blocker 5-hydroxydecanoic acid; format: functional, cell-based
# [5] = tested on: Rattus norvegicus; assay: Anti-ischemic activity against Langendorff perfused Wistar rat heart assessed as recovery of post-ischemic inotropic functionality measured during whole reperfusion period at 40 mg/kg, ip relative to control; format: functional, organism-based; design: dose 40 mg/kg; conditions: Wister
# How it was run: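 Rats pre-treated with test agent 40 mg/kg before heart isolation. Langendorff-perfused hearts underwent ischemia then reperfusion. Rate-pressure product (RPP) was recorded over the reperfusion period and expressed as % of pre-ischemic RPP.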
# [6] = tested on: Rattus norvegicus; assay: Anti-ischemic activity against in Langendorff perfused Wistar rat heart assessed as reduction in ischemia-induced left ventricular tissue injury at 40 mg/kg, ip by morphological analysis; format: functional, organism-based; design: dose 40 mg/kg; conditions: Wister
# How it was run: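 Hearts came from rats pre-treated at 40 mg/kg and underwent ischemia/reperfusion in Langendorff perfusion. Left ventricles were analysed morphologically for injured tissue. Infarct size was expressed as % of left ventricular area (Ai/ALV%).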
smiles,measurement,setting,value
CC(=O)Nc1ccc(CN2C(=N)C3(CC(C)(C)Oc4ccccc43)OC2=O)cc1 (racemic),viability at 10 µM,[1],68%
CC1=Nc2ccc(Cl)cc2S(=O)(=O)N1 [DIAZOXIDE],viability at 100 µM,[2],103%
same,Activity,[3],inactive
CC1(C)CC2(OC(=O)N(Cc3ccc(NS(C)(=O)=O)cc3)C2=N)c2cc(Br)ccc2O1 (racemic),viability at 10 µM,[1],78%
CC(=O)Nc1ccc(CN2CC3(CC(C)(C)Oc4ccccc43)OCC2=O)cc1 (stereo not given),viability at 10 µM,[1],99%
same,Activity,[4],inactive
same,Activity,[5],Active
same,Activity,[6],Active
CC1(C)CC2(CN(Cc3ccc(NS(C)(=O)=O)cc3)C(=O)O2)c2ccccc2O1 (racemic),viability at 10 µM,[1],84%
CC(=O)Nc1ccc(CN2CC3(CC(C)(C)Oc4ccc(Br)cc43)OC2=O)cc1 (racemic),viability at 10 µM,[1],81%
CC(=O)Nc1ccc(CN2CC3(CC(C)(C)Oc4ccccc43)OC2=O)cc1 (racemic),viability at 10 µM,[1],92%
same,Activity,[4],inactive
same,Activity,[5],Active
same,Activity,[6],Active
CC(=O)Nc1ccc(CN2C(=N)C3(CC(C)(C)Oc4ccc(Br)cc43)OC2=O)cc1 (racemic),viability at 10 µM,[1],76%
